PAFAH2 inh – PAFAH2 (human) inhibition. Q99487. recombinant PAFAH2, FP-rhodamine activity probe, fluorescence polarization. inhibition, % at 3.39 µM. 0.99% of 340,000 active. AID 492956;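 active = inhibition above the mean over all tested compounds plus 3 SD, cut at about 30% in these data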;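 note: inhibitors block probe labeling of enzyme so polarization drops; 0% = enzyme with DMSO and 100% = wells lacking PAFAH2 protein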
ASAP1 GAP inh – ASAP1 ArfGAP inhibition. inhibition, % at 16.5 µM. ASAP1-stimulated ARF1 GTP hydrolysis, GDP FP detection. AID 624377. 0.19% of 360,000 active. Q9ULH1; in the data active = inhibition above about 25%;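 note: 0% = vehicle with enzyme and substrate and 100% = no enzyme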
Target sequence (Q9ULH1 325-724 limits assumed): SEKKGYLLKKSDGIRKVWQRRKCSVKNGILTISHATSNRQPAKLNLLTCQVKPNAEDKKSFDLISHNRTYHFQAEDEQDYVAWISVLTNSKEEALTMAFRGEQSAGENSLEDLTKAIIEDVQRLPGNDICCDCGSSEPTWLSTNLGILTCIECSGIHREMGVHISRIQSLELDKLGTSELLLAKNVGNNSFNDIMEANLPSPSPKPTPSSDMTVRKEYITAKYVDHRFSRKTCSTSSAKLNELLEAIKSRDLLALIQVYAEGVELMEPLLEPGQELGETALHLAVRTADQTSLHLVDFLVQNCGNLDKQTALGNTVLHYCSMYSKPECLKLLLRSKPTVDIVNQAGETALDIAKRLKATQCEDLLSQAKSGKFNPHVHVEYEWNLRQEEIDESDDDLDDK
ARFGAP1 inh – inhibitors of rat ARFGAP1; AID 651572; 0.26% of 360,000 active; Arfgap1-stimulated ARF1 GTP hydrolysis, GDP FP detection; inhibition, % at 16.5 µM;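 active = inhibition above a per-plate limit, mean inhibition of low control wells plus 3 SD, cut at about 25% in these data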;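 note: 0% = DMSO wells with enzyme and 100% = wells lacking Arfgap1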
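System: truncated rat Arfgap1 GAP domain / Medium: HEPES-based buffer, pH 7.5 / Also added: N-terminally truncated human ARF1-GTP substrate / Incubation: enzyme reaction 120 min at 25 °C after 20 min preincubation / Measured by: FP of antibody-bound GDP Alexa 633 tracer, ex 620/em 688 nm / Replicates: singlicate, each compound tested once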
pPAFAH inh – pPAFAH (human) enzyme inhibition | recombinant pPAFAH, FP-rhodamine probe fluorescence polarization | Q13093 | AID 463082 | 1.5% of 330,000 active | inhibition, % at 3.39 µM;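 active = inhibition above the mean inhibition across the screen plus 3 SD, cut at about 25% in these data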;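 note: inhibitors block binding of the rhodamine activity-based probe so polarization drops; 0% = enzyme with DMSO and 100% = wells lacking pPAFAH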
PAFAH1B3 inh – blocks human PAF acetylhydrolase 1B catalytic subunit 3 | Q15102 | recombinant PAFAH1B3, FP-rhodamine probe, fluorescence polarization | inhibition, % at 3.39 µM | 0.28% of 340,000 active;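 active = inhibition above the screen-wide average of all tested compounds plus 3 SD, cut at about 25% in these data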;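 note: 0% = enzyme with DMSO only and 100% = wells lacking PAFAH1B3 protein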
Target sequence (Q15102 whole entry, looked up): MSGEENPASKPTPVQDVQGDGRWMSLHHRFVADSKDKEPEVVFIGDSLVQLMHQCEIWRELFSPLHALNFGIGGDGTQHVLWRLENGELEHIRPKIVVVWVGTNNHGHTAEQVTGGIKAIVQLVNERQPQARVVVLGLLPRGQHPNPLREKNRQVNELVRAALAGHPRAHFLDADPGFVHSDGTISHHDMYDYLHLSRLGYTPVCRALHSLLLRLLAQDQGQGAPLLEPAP
PAFAH1B2 inh – blocks human PAF acetylhydrolase 1b catalytic subunit 2 | recombinant PAFAH1B2, FP-rhodamine activity probe, fluorescence polarization | inhibition, % at 3.39 µM | 1.2% of 340,000 active | AID 492953;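 active = inhibition above the mean of all tested compounds plus 3 SD, cut at about 24% in these data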;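 note: 0% = enzyme with DMSO and 100% = wells lacking PAFAH1B2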
An asterisk follows results filed as active; . = not tested or not shown; + = active, no number. Shown are actives, neighbours in structure and some others; about 2.7% of the full set was active somewhere.

SMILES	PAFAH2 inh	ASAP1 GAP inh	ARFGAP1 inh	pPAFAH inh	PAFAH1B3 inh	PAFAH1B2 inh
CCCc1cc(=O)[nH]c(SCc2ccc(F)cc2)n1	2	-1	-4	31*	6	11
COc1cc2oc(-c3ccc(O)cc3)cc(=O)c2c(OC)c1O	6	20	17	.	10	0
Cc1cc(=O)[nH]c(SCC(=O)C23CC4CC(CC(C4)C2)C3)c1C#N	49*	3	-13	13	8	63*
Cc1ccc(Nc2nnc(SC/C(O)=C(\C#N)c3nc4ccccc4[nH]3)s2)c(C)c1	-1	-1	-2	29*	8	21
Cc1ccc(OC2CCN(C(=O)[C@@H](Cc3ccccc3)NC(=O)[C@H]3O[C@@H](n4ccc(=O)[nH]c4=O)[C@H](O)[C@@H]3O)CC2)cc1	.	-6	1	.	.	.
COc1ccccc1NS(=O)(=O)c1cccc(C(=O)OCC(=O)NC2CC2)c1	14	2	-2	24	3	-2
CN(C(=O)COC(=O)C(C)(C)Oc1ccc(Cl)cc1)c1c(N)n(Cc2ccccc2)c(=O)[nH]c1=O	4	-3	3	29*	3	5
O=C(/C=C(\Nc1cc(Cl)c(F)c(Cl)c1)c1ccccc1)c1ccccc1	.	-4	-1	.	.	.
CC1=C(/C=C/C(C)=C/C=C/C(C)=C\C(=O)O)C(C)(C)CCC1	4	4	-12	28*	0	9
O=C(N/N=C/c1cc([N+](=O)[O-])ccc1O)Nc1ccccc1	3	-6	-9	13	3	32*
O=C(O)c1[nH]c2ccccc2c1C(c1c(F)cccc1Cl)c1c(C(=O)O)[nH]c2ccccc12	11	-11	-15	7	2	49*
Cc1cc(C(C)(C)C)cc(S(=O)(=O)Nc2cccc(C(=O)O)c2)c1C	3	19	12	3	6	30*
Cc1cc(NS(=O)(=O)c2ccc(NC(=O)C(C)Oc3ccc(Cl)cc3)cc2)no1 (stereo not given)	0	-1	-7	-5	5	30*
O=C(COC(=O)CCSc1ccccc1)Nc1cc(F)ccc1F	-1	-3	3	9	8	32*
O=C(COC(=O)CCc1ccccc1)Nc1ccccc1OC(F)F	16	6	-2	13	-1	17
O=C(NCCCN1CCCC1=O)c1cccc(S(=O)(=O)Nc2ccc(F)cc2)c1	1	-10	-8	34*	3	-1
COC(=O)c1cc2c(c3c4cc(OC)ccc4n(S(=O)(=O)c4ccc(F)cc4)c13)C(=O)N(C)C2	.	-15	14	.	.	.
N#CCSc1n[nH]c2nc3c(c(=O)n12)C1(CCCCC1)Cc1ccccc1-3	38*	-15	-7	22	6	91*
Cc1ccc(C)c(-c2cc(C(=O)NNC(=S)NCC(C)C)c3ccccc3n2)c1	9	7	15	26*	0	0
CN1/C(=C\C=O)C(C)(C)c2ccccc21	1	-5	-8	-5	-3	0
Nc1c(/C=C2/C=CC(=O)C(O)=C2)c(=O)nc2sc(CC(=O)N3CCOCC3)nn12	19	2	9	.	15	26*
CCCCCCCCCCS(=O)(=O)N/N=C/c1ccc([N+](=O)[O-])cc1	2	-4	-6	10	8	30*
O=C(/C=N/O)Nc1ccc2sc3ccccc3c2c1	47*	-1	4	33*	62*	42*
Cc1ccc(S(=O)(=O)N2CCOCC2)cc1NC(=O)COC(=O)C1=COCCO1	23	-2	10	3	1	3
COC(=O)c1cc2c(c3c4cc(F)ccc4n(S(=O)(=O)c4cccc(C)c4)c13)C(=O)N(c1ccc(OC)cc1)C2	.	-3	7	.	.	.
SMILES	PAFAH2 inh	ASAP1 GAP inh	ARFGAP1 inh	pPAFAH inh	PAFAH1B3 inh	PAFAH1B2 inh
COc1ccccc1NC(=O)C1CCN(C(=O)NCc2ccccc2)CC1	6	-11	-7	32*	8	5
CSc1nc(N(CCO)CCO)c2sc3nc(-c4ccco4)c4c(c3c2n1)CCC4	31*	-11	10	.	15	6
Cc1ccc(S(=O)(=O)N2CCC(C(=O)OCCOc3ccccc3)CC2)cc1C	9	19	6	28*	11	4
Cc1[nH]n(-c2ncc(-c3ccccc3)s2)c(=O)c1C(c1ccc(Cl)cc1)C(C#N)C#N (stereo not given)	29	0	3	27*	14	8
CN1C(=O)/C(=C/c2cccc(Cl)c2)Sc2ccc(C(=O)N3CCOCC3)cc21	3	1	3	28*	-4	6
COc1cccc(CN2CCNC(=O)C2CC(=O)NCCN2CCOCC2)c1OC (stereo not given)	2	-8	-11	6	12	0
N#C/C(=C\c1ccc(-c2ccccc2[N+](=O)[O-])o1)C(=O)Nc1nc(-c2cccs2)cs1	22	4	-1	30*	16	4
CCOc1ccc(NC(=O)CC(=O)Nc2ccc(OCC)cc2)cc1	-1	-6	4	3	9	4
Cc1c(CC(=O)O)c(=O)oc2c(C)c3occ(-c4ccc(Br)cc4)c3cc12	12	-5	-12	12	1	29*
CCC12OC(=N)C(C#N)(C1C)C(C#N)(C#N)C(c1ccccc1)O2 (stereo not given)	-1	1	0	1	7	-3
COCCNC(=S)N(C)[C@H]1C[C@H]2c3[nH]c4c(-c5ccccc5)cccc4c3CCN2C[C@H]1[C@H](C)O	.	7	-1	.	.	.
CC(C)(C)OC(=O)NCCCCC1=CC2=CC(=O)C(C)(OC(=O)c3ccco3)C(=O)C2=CO1 (stereo not given)	.	.	.	43*	.	.
CC(=O)c1sc(Nc2cccc3ccccc23)nc1C	6	4	14	-1	1	4
O=C1C=C(Nc2ccccc2O)c2ccccc2C1=O	-13	3	-4	19	3	-9
O=C1OC[C@@H]2CCCN2C(=O)[C@H](CC(=O)N(CCO)Cc2ccccc2)C/C=C\C[C@H]1Cc1ccc(F)cc1	3	4	-15	2	5	33*
c1ccc(Nc2ccnc(Nc3ccccc3)n2)cc1	1	1	13	3	6	5
COc1ccc(NS(=O)(=O)c2cccc(NC(=O)c3ccc(S(=O)(=O)N4CCCCCC4)cc3)c2)cc1	-86	.	.	-27	-39	-18
COc1ccc(C(CC(=O)Nc2cc([N+](=O)[O-])ccc2OC)c2ccccc2)cc1 (stereo not given)	-8	18	2	2	-1	0
Cn1nccc1C(=O)Nc1ccn(C23CC4CC(CC(C4)C2)C3)n1	-2	6	7	4	1	24*

Screening results deposited in PubChem BioAssay by The Scripps Research Institute Molecular Screening Center.
